Data on ten molecules can be found in ChEMBL document CHEMBL3853352, “Anti-tubercular activities of 5,6,7,8-tetrahydrobenzo[4,5]thieno[2,3-d]pyrimidin-4-amine analogues endowed with high activity toward non-replicative Mycobacterium tuberculosis” (Bioorg Med Chem, 2016).

Each structure is given as a SMILES string. Converted amounts (≈) assume the structure as drawn. A value given as a limit tells only on which side of the number the result lay.

The subject of data set [1] is Mycobacterium tuberculosis. Put plainly: Antimycobacterial activity against Mycobacterium tuberculosis H37Rv after 6 days by resazurin assay. As to conditions: 144 h. The class given is functional. For orientation: The colour change of resazurin is a common sign of viable cells or microbes.
Data set [2] has as its system Mycobacterium tuberculosis. The data set can be described thus: Antimycobacterial activity against Mycobacterium tuberculosis H37Rv after 7 days by MABA. It counts as functional. As to conditions: 168 h. The essentials: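 M. tuberculosis H37Rv inoculum taken from fresh LJ medium, resuspended in 7H9-S (7H9, 0.1% casitone, 0.5% glycerol, OADC), adjusted to McFarland No. 1 and diluted 1:20. Serial two-fold drug dilutions in 7H9-S, with growth and sterile controls. Incubated 7 days at 37 °C in normal atmosphere, then alamar blue added and incubated overnight. MIC = lowest concentration preventing the blue-to-pink change.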

For data set [3], the system named is Mycobacterium tuberculosis. The data set can be described thus: Antimycobacterial activity against dormant stage of Mycobacterium tuberculosis H37Rv assessed as reduction in bacterial growth under nutrient starved conditions at 10 ug/ml for 7 days measured after 28 days. The class given is functional. The method, boiled down:
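H37Rv grown in 7H9/OADC, washed twice and resuspended in PBS, then held in sealed bottles at 37 °C for 6 weeks. Starved cultures exposed to compound at 10 ug/ml for 7 days. Cells diluted 10-fold serially to 10^-6 in 7H9/OADC and plated in triplicate. Incubated 28 days at 37 °C without agitation; wells with visible growth scored positive and MPN calculated.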

In data set [4] the target is T1, L-lysine-epsilon aminotransferase (Mycobacterium tuberculosis) (UniProt P9WQ77).
T1 sequence (whole entry): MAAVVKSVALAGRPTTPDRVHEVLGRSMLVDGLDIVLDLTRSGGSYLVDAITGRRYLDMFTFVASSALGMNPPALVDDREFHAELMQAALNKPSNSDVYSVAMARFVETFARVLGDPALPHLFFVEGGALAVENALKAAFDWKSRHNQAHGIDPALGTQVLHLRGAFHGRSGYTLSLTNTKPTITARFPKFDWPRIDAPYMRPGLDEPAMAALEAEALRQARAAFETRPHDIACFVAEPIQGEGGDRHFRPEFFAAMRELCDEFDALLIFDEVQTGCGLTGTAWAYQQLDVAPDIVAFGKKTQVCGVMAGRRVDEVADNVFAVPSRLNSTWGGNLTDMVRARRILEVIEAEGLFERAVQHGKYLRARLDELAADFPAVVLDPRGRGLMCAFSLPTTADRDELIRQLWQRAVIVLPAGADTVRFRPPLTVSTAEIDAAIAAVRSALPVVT
Put plainly: Inhibition of Mycobacterium tuberculosis LAT at 25 uM.

The nature of data set [5]: Inhibition of Mycobacterium tuberculosis ADH assessed as decrease in conversion of L-alanine to pyruvate by measuring NADH by spectrophotometry. Further details: species or system Mycobacterium tuberculosis H37Rv. The essentials:
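Mtb L-AlaDH oxidative deamination of L-alanine to pyruvate at 37 °C. NADH formation read at 340 nm. Compounds tested from 25 µM to 0.5 µM. Background read from the reaction mixture without enzyme. IC50 values calculated from the concentration series.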

Data set [6] has as its system Mycobacterium tuberculosis. The data set can be described thus: Binding affinity to Mycobacterium tuberculosis ADH assessed as change in melting temperature by Sypro orange dye based differential scanning fluorimetry. The essentials:
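Thermal shift assay on Mtb L-AlaDH (100 µg/ml, 10 µl) in 100 mM HEPES-NaOH pH 7.8 with 6 µl of 15× Sypro Orange; compounds added in <10% DMSO. Samples equilibrated 3 min at 25 °C, then ramped to 95 °C in 0.1 °C steps. Tm taken as the lowest point of the first-derivative plot; shift measured against the native protein.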
(DSF heats the sample and reads unfolding from a dye or from intrinsic fluorescence.)

A short description of data set [7]: Cytotoxicity against mouse RAW264.7 cells assessed as inhibition of cell proliferation at 50 ug/ml after 48 hrs by MTT assay. It counts as toxicity. The method, boiled down: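 RAW 264.7 mouse macrophages grown in RPMI with 10% FBS and penicillin/streptomycin, then seeded at about 5000 cells/well on poly-L-lysine-coated plates. Pre-incubated 24 h at 37 °C, 5% CO2, then exposed to compound for 48 h. MTT (0.5 mg/ml) added for 3 h and formazan read at 595 nm.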
A general note: Tetrazolium dyes change colour on reduction, which living cells bring about.

In data set [8] the test system is Mycobacterium tuberculosis H37Rv. The data set can be described thus: Inhibition of Mycobacterium tuberculosis ADH assessed as decrease in conversion of L-alanine to pyruvate at 25 uM by measuring NADH by spectrophotometry.

The MIC is the least concentration at which growth counts as inhibited. Consider `Cc1cccc(-c2nc(Nc3ccncn3)c3c(C)csc3n2)n1`, for which, in data set [1], the minimum inhibitory concentration (MIC) is 0.76 µM (≈ 0.254 µg/mL).

By inhibition is commonly meant the percentage by which the read-out fell short of the control. Usually IC50 stands for the concentration that inhibits the measured activity by half. One may read the ΔTm as the change in melting temperature against a reference sample. In data set [2], `CCc1nc(NCCc2ccccc2)c2c3c(sc2n1)CCCC3` had a minimum inhibitory concentration (MIC) of 37 µM (≈ 12.5 µg/mL). The “fold change (FC)” value in data set [3] was over 1. Besides, the inhibition was under 50% in data set [4] and 50% in data set [8]. The IC50 in data set [5] turned out to be 1.82 µM. Moreover, in data set [6], the ΔTm was determined as 1.4 °C. The inhibition at 48 h, 50 ug/ml in data set [7] came to 25.2%.

In data set [2], `c1ccc(CCNc2nc(-c3ccccc3)nc3sc4c(c23)CCCC4)cc1` showed a minimum inhibitory concentration (MIC) of 64.8 µM (≈ 25 µg/mL). Also, the “fold change (FC)” value in data set [3] was over 1. The results for the inhibition in data set [4] and in data set [8] were under 50% and 50%, respectively. In data set [5], the IC50 came out at 5.6 µM. For the same molecule, the inhibition at 48 h, 50 ug/ml in data set [7] turned out to be 24.6%.

In data set [2], `CCc1nc(Nc2ccc(Br)cc2)c2c3c(sc2n1)CCCC3` registered an MIC of 32.2 µM (≈ 12.5 µg/mL). Also, in data set [3], the “fold change (FC)” value is over 1. Besides, the inhibition in data set [4] was under 50%; in data set [8], 50%. In data set [5], the IC50 was 6.54 µM. For the same molecule, in data set [7], the inhibition at 48 h, 50 ug/ml was 12.6%.

Turning to `Cc1cccc(C)c1Nc1nc(-c2ccccc2)nc2sc3c(c12)CCCC3`, it took 8.11 µM (≈ 3.13 µg/mL) to inhibit growth in data set [2] (MIC). The “fold change (FC)” value in data set [3] is over 1. For the same molecule, the inhibition in data set [4] was under 50%; in data set [8], 50%. Besides, the IC50 in data set [5] was determined as 8.82 µM. Also, the inhibition at 48 h, 50 ug/ml in data set [7] amounted to 25.5%.

With `CCc1nc(Nc2c(C)cccc2C)c2c3c(sc2n1)CCCC3`, in data set [2], the minimum inhibitory concentration (MIC) worked out at 18.5 µM (≈ 6.25 µg/mL). Besides, the “fold change (FC)” value in data set [3] is recorded as over 1. Also, the inhibition in data set [4] is under 50%; in data set [8] it was 50%. In data set [5], the IC50 was 5.02 µM. Also, the inhibition at 48 h, 50 ug/ml in data set [7] worked out at 26.5%.

Consider `CCc1nc(Nc2ccc(F)cc2)c2c3c(sc2n1)CCCC3`, for which inhibition of growth in data set [2] (MIC) required 38.2 µM (≈ 12.5 µg/mL). Further, in data set [3], the “fold change (FC)” value is over 1. Moreover, the inhibition in data set [4] was under 50%; in data set [8], 50%. In data set [5], the half-inhibitory concentration (IC50) was determined as 6.05 µM. Further, the inhibition at 48 h, 50 ug/ml in data set [7] amounted to 14%.

For the molecule `Cc1ccc(C)c(Nc2nc(-c3ccccc3)nc3sc4c(c23)CCCC4)c1`, the MIC in data set [2] is 2.02 µM (≈ 0.779 µg/mL). The “fold change (FC)” value in data set [3] is recorded as over 1. In addition, the inhibition was under 50% in data set [4] and 50% in data set [8]. Moreover, the IC50 in data set [5] amounted to 5.82 µM. Besides, the inhibition at 48 h, 50 ug/ml in data set [7] turned out to be 3.23%.

In data set [2], `CCc1nc(Nc2ccc(Cl)cc2)c2c3c(sc2n1)CCCC3` returned an MIC of 18.2 µM (≈ 6.25 µg/mL). Moreover, the “fold change (FC)” value in data set [3] is recorded as over 1. The inhibition is under 50% in data set [4] and 50% in data set [8]. In addition, the half-maximal inhibitory concentration (IC50) in data set [5] turned out to be 4.94 µM. In data set [7], the inhibition at 48 h, 50 ug/ml was determined as 15.6%.

Turning to `Cc1ccc(Nc2nc(C3CC3)nc3sc4c(c23)CCCC4)c(C)c1`, in data set [2], the MIC was 71.5 µM (≈ 25 µg/mL). Moreover, the “fold change (FC)” value in data set [3] was over 1. Further, the inhibition in data set [4] is under 50%; in data set [8], 50%. In addition, the IC50 in data set [5] amounted to 9 µM. Besides, the inhibition at 48 h, 50 ug/ml in data set [7] was 23.9%.
